Measurements gathered from unrelated publications.
Protocols differ between the studies behind these lines.
Cell line: MCF7
Read-out: cell growth or viability

C/C=C(/C)C(=O)O[C@@H]1[C@H](OC(C)=O)c2c(ccc3ccc(=O)oc23)OC1(C)C — IC50 (WST-1): 39.1 µM
CC(C)(C)CC(C)(C)Nc1c(-c2cccnc2)nc2ncccn12 — viability (MTT; 25 µM, 48 h): 93.9%
COc1cc(O)c(CC=C(C)C)c2c1C(=O)CC(c1ccc(O)cc1)O2 (stereo not drawn) — IC50 (MTT; 48 h): > 100 µM
CC1(C)CC[C@]2(C)CC[C@]3(C)[C@H]4CC=C5[C@@H](CC[C@H](O)C5(C)C)[C@]4(C)CC[C@@]3(C)[C@@H]2C1 — IC50 (WST-1): 28.4 µM
O=c1[nH]cc(F)c(=O)[nH]1 — CC50 (crystal violet; 72 h): 641 µM
COc1cc2c(OC)nc3c4cc5c(cc4cc(OC(C)=O)c3c2cc1OC)OCO5 — GI50 (MTT): 4.5 µM
O=C(Nc1ccccc1OS(=O)(=O)c1ccc(F)cc1)c1ccc2ncccc2c1 — viability (MTT; 100 µM, 24 h): 85.6%
COc1ccc(-c2nc3ncccn3c2NC(C)(C)CC(C)(C)C)cc1O — viability (MTT; 25 µM, 48 h): 65.3%
COc1cccc2c1C(=O)c1c(O)c3c(c(O)c1C2=O)C[C@@](O)(C(=O)CO)C[C@@H]3O[C@H]1C[C@H](N)[C@H](O)[C@H](C)O1 — IC50 (MTT; 48 h): 0.8 µM
COc1cccc2c1C(=O)c1c(O)c3c(c(O)c1C2=O)C[C@@](O)(C(=O)CO)C[C@@H]3O[C@H]1C[C@H](N)[C@H](O)[C@H](C)O1 — viability (MTT; 10 µM, 24 h): 11.8%
C=C(C)[C@H](CC=C(C)C)Cc1c(O)cc(O)c2c1O[C@H](c1ccccc1O)CC2=O — IC50 (MTT; 48 h): 21.3 µM
CC(C)(C)CC(C)(C)Nc1c(-c2cccc(C#N)c2)nc2ncccn12 — viability (MTT; 25 µM, 48 h): 73.6%
C=C(C)[C@H](CC=C(C)C)Cc1c(O)cc(OC)c(C(=O)/C=C/c2ccc(O)cc2O)c1O — IC50 (MTT): 23 µM
COc1cc2c(OC)nc3c4cc5c(cc4cc(OCCN4CCC(N6CCCCC6)CC4)c3c2cc1OC)OCO5 — GI50 (MTT): 12 µM
COC(=O)[C@]1(O)C[C@@H](O)[C@@H](O)[C@H](OC(=O)/C=C/c2ccc(O)c(O)c2)C1 — IC50 (WST-1): 10.2 µM
